Here are results for 1 substance from paper PMC5760799 (Journal of Pharmaceutical Analysis, 2011).

Data set [1] in a line: Pharmacokinetic study of PSN-1 in rats after intravenous administration. Format: in vivo. The settings on record: male, Wister, rat, plasma, 3 mg/kg. The method, boiled down: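 Six male Wister rats (220–250 g), fasted overnight, received a single iv dose of 3.0 mg/kg. About 0.5 mL of blood was drawn from the ocular vein from 0 to 8 h, with time points split between two groups of three rats. Blood was heparinised, spun at 890g for 10 min and plasma held at –20 °C. Plasma was then precipitated with acetonitrile/0.2% formic acid with thymopentin IS and run by UPLC-MS/MS (SRM). Non-compartmental analysis; mean±SD.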

Data set [2] is described as follows: Stability of PSN-1 in rat plasma. The class given is in vitro ADME. Conditions: UPLC-MS/MS, n=6.

Ends that are not written are not given here.

For orientation: AUC(0-inf) means total exposure, with the tail of the curve extrapolated. Read a high AUC(0-inf) as more exposure. Usually AUC(0-t) stands for exposure summed from dosing to a finite time, without extrapolation to infinity. Read a high AUC(0-t) as high exposure. In general, Cmax refers to the highest concentration seen after dosing. As usually defined, the Tmax is the time from dosing to the highest level. The Vd is the apparent volume that relates the amount in the body to the concentration in plasma or blood. Usually clearance stands for the volume of plasma or blood freed of the substance per unit of time. Read a low clearance as inefficient removal. Broadly, the half-life is the time in which the quantity being followed falls by half. A lower half-life goes with fast loss. In data set [1], FLSLIPHIVSGVASIAKHF-NH2 [PSN-1] came in with an area under the curve AUC(0-inf) of 1760 ± 404 ng·h/mL. In addition, the AUC(0-t) in data set [1] was 1660 ± 356 ng·h/mL. In addition, the Cmax in data set [1] came out at 1290 ± 340 ng/mL. In data set [1], the Tmax turned out to be 1.02 min. The substance further came in with a Vd in data set [1] of 5.23 ± 0.84 L/kg. For the same substance, the clearance in data set [1] is 29.7 mL/min/kg. In data set [1], this substance had a half-life of 2.08 ± 0.31 h. Besides, the “Accuracy (RE)” value in data set [2] (long term, −20 °C for 10 days, added 0.05 μg/mL) is −4.9%; in data set [2] (long term, −20 °C for 10 days, added 0.2 μg/mL) it was −10.1%; in data set [2] (long term, −20 °C for 10 days, added 1.6 μg/mL), −1.8%; in data set [2] (short term, room temperature for 4 h before processing, added 0.05 μg/mL), 5.2%; in data set [2] (short term, room temperature for 4 h before processing, added 0.2 μg/mL) it was −5.5%; in data set [2] (short term, room temperature for 4 h before processing, added 1.6 μg/mL), −5.3%. The “Accuracy (RE)” value in data set [2] (three freeze–thaw cycles (−20 to 25 °C), added 0.05 μg/mL) was −0.8%; in data set [2] (three freeze–thaw cycles (−20 to 25 °C), added 0.2 μg/mL) it was 3.4%; in data set [2] (three freeze–thaw cycles (−20 to 25 °C), added 1.6 μg/mL), −1.3%.
